Experimental data taken from the EternaBench riboswitch data.

System: MS2 coat protein
Assay: apparent Kd, MS2 coat protein; higher = weaker binding; RNA-MaP array; FMN 200 µM where present
Summary of the method: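 The apparent Kd comes from binding curves fitted cluster by cluster, filtered, and summarised as a median. Those curves followed SNAP-549-labelled MS2 coat protein from 0.7 or 1.5 nM, doubling to 3 µM, on Illumina sequencing-chip clusters where stalled E. coli RNA polymerase had transcribed the designs, without and then with constant ligand. The buffer was 100 mM Tris-HCl pH 7.5, 80 mM KCl, 4 mM MgCl2, BSA, DTT, yeast tRNA and Tween-20, and green signal was normalised to red-channel RNA signal and control-cluster median Fmax.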

[1] = designed as: OFF switch for flavin mononucleotide, no ligand
[2] = ligand present: flavin mononucleotide, designed as: OFF switch for flavin mononucleotide
[3] = designed as: ON switch for flavin mononucleotide, no ligand
[4] = ligand present: flavin mononucleotide, designed as: ON switch for flavin mononucleotide

Sequence: CCAUCGAGUGUGAGGAUAUGCUGGUCCUUGGAUCAGCAGAAGGCACAUGAGGAUCACCCAUGUGAAUACGGUGG
- apparent Kd [1]: 29.9 nM
- apparent Kd [2]: 199 nM

Sequence: CUUAUGUAAGGAUAUCAGUAGUAAAAAAAUAAAAUUACUACUGAGAAGGUACAUGAGGAUCACCCAUGUAUCAA
- apparent Kd [1]: 27.6 nM
- apparent Kd [2]: 30.4 nM

Sequence: CCAUCGUGUGUGAGGAUAUGCUGGACCUUGGUUCAGCAGAAGGCACAUGAGGAUCACCCAUGUGAAUACGGUGG
- apparent Kd [1]: 18.9 nM
- apparent Kd [2]: 32.3 nM

Sequence: UAUAUACAUGAGGAUCACCCAUGUAAGGAUAUGCUUUAUUAUUAUUAUUAUUAUUAUUGCAGAAGGUACAAUAU
- apparent Kd [1]: 32 nM
- apparent Kd [2]: 29.8 nM

Sequence: CAUUUUGCCGAGGAUAUGGAGGAUGACACUCUACCAGAAGGUGGCACAUGAGGAUCACCCAUGUGGAGUUCGCG
- apparent Kd [1]: 79.3 nM
- apparent Kd [2]: 92.7 nM

Sequence: GGCAUAAACGAGGAUAUCGUAUCGGAAACGAUACGAGAAGGUGUAACAUGAGGAUCACCCAUGUUCCUCAAGCC
- apparent Kd [1]: 36.7 nM
- apparent Kd [2]: 34.8 nM

Sequence: AUUACGUCAGGAUAUCUGAUGUCUAACUUCGGUUAGACAUCAGAGAAGGGACAUGAGGAUCACCCAUGUAAUAG
- apparent Kd [1]: 54.5 nM
- apparent Kd [2]: 56.2 nM

Sequence: AGUACGUCAGGAUAUCUGAUGUCUAACUUCGGUUAGACAUCAGAGAAGGGACAUGAGGAUCACCCAUGUACUAG
- apparent Kd [1]: 38.7 nM
- apparent Kd [2]: 42.6 nM

Sequence: AAUUGACACGUAGGAUAUCGCUCUAUUUUAACACGAGAAGGACGUACAUGAGGAUCACCCAUGUUUAAUGGUGUAGAUAAGUUG
- apparent Kd [1]: 105 nM
- apparent Kd [2]: 228 nM

Sequence: AGUUAAUAUCGAGGAUAUGUCUAGACACAUGAGGAUCACCCAUGUAUGUGUAUAGAAGGCGAUAUUAACAGCAUGUUACAUGCA
- apparent Kd [3]: 40.2 nM
- apparent Kd [4]: 16.7 nM

Sequence: UUUAUGUAAGGAUAUGCGGGCGGGCGCGUUUGUGUUUGUUUGUAGAAGGUACAUGAGGAUCACCCAUGUAGUGG
- apparent Kd [1]: 133 nM
- apparent Kd [2]: 169 nM

Sequence: CCCGACUAGAAGUCGAUACGGAGGAGAAGGCGCCUCCUGGGUCCACAUGAGGAUCACCCAUGUGGCGAGGAUAUCCUCAGUUUU
- apparent Kd [1]: 10.9 nM
- apparent Kd [2]: 96.6 nM

Sequence: GCGAUUUAGUAGAAGGUACGAUAUAUAUCAUUGUAAGGAUAUACUUACAUGAGGAUCACCCAUGUUAAGGGUUAUAAUAAUCGC
- apparent Kd [3]: 195 nM
- apparent Kd [4]: 134 nM

Sequence: GGAUUAAUAGCCCACAUGAGGAUCACCCAUGUAGUAUUUUACAAGGAUAUGGUGGGACUUCGUGGCCAGAAGGUGUAAAGGAUC
- apparent Kd [3]: 451 nM
- apparent Kd [4]: 397 nM

Sequence: AUUAAUAAUCGAGGAUAUCACGUCGAAUAGACGUGAGAAGGCGAUCAUAACAUGAGGAUCACCCAUGUAUUACAUGAAGUUAAU
- apparent Kd [3]: 27.5 nM
- apparent Kd [4]: 23.9 nM

Sequence: UUGUGGGAGCAGGAUAUCUUAGUUUGGUUGUGUGGAGAAGGGCUGACAUGAGGAUCACCCAUGUGGUCCUAGAU
- apparent Kd [1]: 24.1 nM
- apparent Kd [2]: 29.5 nM

Sequence: ACAAGAUCAGGAUAUACAUGAGGAUCACCCAUGUAUUUCAAAAAGGGACUUUCUUAAUGUAGAAGGGAUCUUGU
- apparent Kd [1]: 22.5 nM
- apparent Kd [2]: 94.4 nM

Sequence: GGGUGGCGUAGAGGAUAUGUGUUACAUGAGGAUCACCCAUGUGCAUAUGAUGUUCGUGUGUAUGCAUAGAAGGCUACGUCGCUA
- apparent Kd [3]: 222 nM
- apparent Kd [4]: 125 nM

Sequence: GGUACCAACACAGGAUAUGCUUUCCUUUGGGAAGCAGAAGGGUGAAACAUGAGGAUCACCCAUGUGGUGCCAGGGCGUGAGCCC
- apparent Kd [3]: 1360 nM
- apparent Kd [4]: 79.5 nM

Sequence: CUUAUGUGAGGAUAUCAGUAGUAAAAAAAUAAAAUUACUACUGAGAAGGCACAUGAGGAUCACCCAUGUCUUUC
- apparent Kd [1]: 33 nM
- apparent Kd [2]: 37.8 nM

Sequence: AUAUCAUACCAAGGAUAUUUAGGAUUUGUGUAGACAUGAGGAUCACCCAUGUGGCGUUAGUCACGGGAGAAGGUGGUAUGAUAU
- apparent Kd [3]: 622 nM
- apparent Kd [4]: 105 nM

Sequence: UUCAGCUCGUCAGGAUAUACGUCACUGCUUCGGCAGUGUGGUAAGAUCACAUGAGGAUCACCCAUGUAGAAGGGACGAGCUGAC
- apparent Kd [1]: 13.5 nM
- apparent Kd [2]: 252 nM

Sequence: GUGAGAAUAGGAGGAUAUAUACAACAUGAGGAUCACCCAUGUACCCGUGUAGUAGAAGGUUUGUUUAUAUAUAAUAUUAUAUUU
- apparent Kd [3]: 20.2 nM
- apparent Kd [4]: 18.7 nM

Sequence: CCGAAUGUCACAGGAUAUGGUCCGGGCUCGCGACCAGAAGGGUGAUCUCACAUGAGGAUCACCCAUGUGUAGGCGUUAGGCUAU
- apparent Kd [3]: 34.1 nM
- apparent Kd [4]: 260 nM

Sequence: CCUCCCUGAGGAUAUCCACCCUCAUACAUGAGGAUCACCCAUGUUCAUCCGUGGCUACCCGGAGAAGGCAGCUCUG
- apparent Kd [1]: 57.8 nM
- apparent Kd [2]: 49.7 nM

Sequence: AUACCUUAUGAGAAGGCGAUCAUGAAACAUGAUCGAGGAUAUCAUGUAAACAUGAGGAUCACCCAUGUAUGGGUAUUAUGGUAA
- apparent Kd [3]: 26.5 nM
- apparent Kd [4]: 9.1 nM

Sequence: UGGCUACAUGAGGAUCACCCAUGUCAGGAUAUGCCGUUGGAUUGCCUUCGUCGUUCGGGUAGAAGGGACUGCGU
- apparent Kd [1]: 30.3 nM
- apparent Kd [2]: 27.5 nM

Sequence: UACAUGAGGAUCACCCAUGUUUUGUCGUGUAUGGUAUUUAUCUAGGAUAUCAAUUGAUUUAAUUAUGAGAAGGAGAAUAUUAAU
- apparent Kd [1]: 36.5 nM
- apparent Kd [2]: 30.7 nM

Sequence: UCUGCCGCCGUGAGGAUAUGCCCAAAUAAAAGCGGGCAGAAGGCACAUGAGGAUCACCCAUGUCCUGCGGUUUU
- apparent Kd [1]: 22.1 nM
- apparent Kd [2]: 93.6 nM

Sequence: ACAUGAUCAGGAUAUACAUGAGGAUCACCCAUGUAUAUAAAAAAAAAACUUUCUUCAUGUAGAAGGGAUCUUGU
- apparent Kd [1]: 16.6 nM
- apparent Kd [2]: 26.3 nM

Sequence: GUGAGUGGUCAGGAUAUGCUGUACAAAAGUACAGCAGAAGGGACUACAUGAGGAUCACCCAUGUUUACUUCAUG
- apparent Kd [1]: 268 nM
- apparent Kd [2]: 311 nM

Sequence: GGACGUCACAUUUACAUGAGGAUCACCCAUGUCAAAAGACAUGAGGAUAUGGAUGCGAAACGCAUCCAGAAGGCAUGGACGUCC
- apparent Kd [3]: 286 nM
- apparent Kd [4]: 27.8 nM

Sequence: GCCUUACCGGUCAGGAUAUACACCCGUCACUCCUUGUAGAAGGGACAUGAGGAUCACCCAUGUACAUUACAUUG
- apparent Kd [1]: 31.1 nM
- apparent Kd [2]: 29.2 nM

Sequence: GCGUUGAACGAGAAGGCCACUACAUGAGGAUCACCCAUGUCGUGGAGUAUUGGAGGAUAUCGAUCGGCGUCUCAUGAGGACAUA
- apparent Kd [1]: 5.34 nM
- apparent Kd [2]: 5.62 nM

Sequence: AGAUGGUGAUGUUAUCUUCGUCGGACAUGAGGAUCACCCAUGUAGGAUAUGCUACUCAAAGAGUAGCAGAAGGACAUGUAUCUU
- apparent Kd [1]: 119 nM
- apparent Kd [2]: 896 nM

Sequence: AUGAGGUCAGGAUAUGCAUGGCGGGACUUGCGUCGUGGCGUGGAGAAGGGACAUGAGGAUCACCCAUGUGGAGC
- apparent Kd [1]: 56.6 nM
- apparent Kd [2]: 64.7 nM

Sequence: UUACUCAUGUAAGGAUAUGCAGCCGUUUCGGCUGCAGAAGGUACUAUAAUACAUGAGGAUCACCCAUGUCUUUUGAAUUUAGAC
- apparent Kd [3]: 91.4 nM
- apparent Kd [4]: 33.3 nM

Sequence: AAGACUAGAGGAUAUACAUGAGGAUCACCCAUGUAACUGUCAGAAAACUGACGGAGAUGUAGAAGGCUAGUCAA
- apparent Kd [1]: 17.7 nM
- apparent Kd [2]: 34.7 nM

Sequence: GUUGUGUGAGGAUAUGCCUGGCCGUGUGGCCGGUUUGGGUGGCAGAAGGUACAUGAGGAUCACCCAUGUACGGG
- apparent Kd [1]: 105 nM
- apparent Kd [2]: 107 nM

Sequence: CUCUUGUGAGGAUAUCAGGUGUGCUAGCGUACUGGUACAUCUGAGAAGGCACAUGAGGAUCACCCAUGUUUCUU
- apparent Kd [1]: 97.7 nM
- apparent Kd [2]: 72.3 nM

Sequence: GAUCCACAUGAGGAUCACCCAUGUCAGGAUAUGAUACUAUGUACUUCGGUACAUAGUAUCAGAAGGGACAGAUC
- apparent Kd [1]: 168 nM
- apparent Kd [2]: 108 nM

Sequence: GCCAUCGCGUGAGGAUAUGCUCCGGUUUCCGGAGCAGAAGGCAUGUCAUAAGACAUGAGGAUCACCCAUGUAGUCAAGAUGGCA
- apparent Kd [3]: 270 nM
- apparent Kd [4]: 11.4 nM

Sequence: UUGAUUAGAAGUUAACAUGAGGAUCACCCAUGUAUUGGAUCAGAGGAUAUGCAUGUUUGAUAGUAGCAGAAGGCUGAUGGUGGA
- apparent Kd [3]: 53.5 nM
- apparent Kd [4]: 61.6 nM

Sequence: UUUAAUAUUAUAGGAUAUGGAUACGAUACGUAUCCAGAAGGGUGAUUAAACUAUAAUCUAUACAUGAGGAUCACCCAUGUUUAU
- apparent Kd [3]: 212 nM
- apparent Kd [4]: 44.7 nM

Sequence: UGUUGUUCAGGAUAUGAUGUAUAAUACAUGAGGAUCACCCAUGUAGAUCCUGAAUUAACGUCAGAAGGGAAUGUUG
- apparent Kd [1]: 15.1 nM
- apparent Kd [2]: 17 nM

Sequence: UUAUUGUGAGGAUAUCAGGUGUGCUAGCGUACUGGUACAUCUGAGAAGGCACAUGAGGAUCACCCAUGUUCCUU
- apparent Kd [1]: 14.3 nM
- apparent Kd [2]: 37.3 nM

Sequence: UUCAGGGAUCAAGGAUAUCUAUAAUCAUGCGGACAUGAGGAUCACCCAUGUUGAUUACCCAUGAGGGAGAAGGUGAACAUGAGG
- apparent Kd [3]: 40.1 nM
- apparent Kd [4]: 16.7 nM

Sequence: GGUACUCAAAGAGUACCAAUACGAACAUGAGGAUCACCCAUGUAGGAUAUGCUACUCAAAGAGUAGCAGAAGGAUAUGUGCCUA
- apparent Kd [1]: 14.7 nM
- apparent Kd [2]: 15.3 nM
